15 molecules from ChEMBL document CHEMBL4190277, “Discovery of imidazopyridines containing isoindoline-1,3-dione framework as a new class of BACE1 inhibitors: Design, synthesis and SAR analysis” (Eur J Med Chem, 2017) can be followed below.

The inhibition is the relative decrease from the control value, in per cent. Higher therefore signals strong suppression. By IC50 is commonly meant the point on the concentration scale where inhibition reaches its midpoint. A higher IC50 goes with a need for much substance.

The target in assay [1] is T1, Beta-secretase 1 (Homo sapiens, UniProt P56817). Kind of assay: Inhibition of human BACE1 (1 to 460 residues) expressed in baculovirus expression system at 50 uM using Rh-EVNLDAEFK-quencher as substrate after 90 mins by FRET assay. In a few lines:
(§1)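 FRET kit assay, manufacturer's protocol with small modifications. Compounds were taken from DMSO stocks and diluted in assay buffer (50 mM sodium acetate, pH 4.5). Substrate and compound were mixed, then enzyme (1 U/mL) was added to start the reaction. After about 90 min at room temperature, 2.5 M sodium acetate stop solution was added. Read-out was fluorescence at Ex 545/Em 585 nm. Triplicate wells, 3–4 independent experiments, mean ± SEM; OM99 served as reference inhibitor.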

In assay [2] the target is T1, Beta-secretase 1. Kind of assay: Inhibition of human BACE1 (1 to 460 residues) expressed in baculovirus expression system at 10 uM using Rh-EVNLDAEFK-quencher as substrate after 90 mins by FRET assay. A digest of the protocol:
as §1

For assay [3], the target named is T1, Beta-secretase 1. Kind of assay: Inhibition of human BACE1 (1 to 460 residues) expressed in baculovirus expression system using Rh-EVNLDAEFK-quencher as substrate after 90 mins by FRET assay. A digest of the protocol: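 FRET kit assay, manufacturer's protocol with small modifications. Compounds were taken from DMSO stocks and diluted in assay buffer (50 mM sodium acetate, pH 4.5). Substrate and compound were mixed, then enzyme (1 U/mL) was added to start the reaction. After about 90 min at room temperature, 2.5 M sodium acetate stop solution was added. Triplicate wells, 3–4 independent experiments, mean ± SEM; OM99 served as reference inhibitor.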

T1 sequence (P56817 whole entry, the tested form may be a part): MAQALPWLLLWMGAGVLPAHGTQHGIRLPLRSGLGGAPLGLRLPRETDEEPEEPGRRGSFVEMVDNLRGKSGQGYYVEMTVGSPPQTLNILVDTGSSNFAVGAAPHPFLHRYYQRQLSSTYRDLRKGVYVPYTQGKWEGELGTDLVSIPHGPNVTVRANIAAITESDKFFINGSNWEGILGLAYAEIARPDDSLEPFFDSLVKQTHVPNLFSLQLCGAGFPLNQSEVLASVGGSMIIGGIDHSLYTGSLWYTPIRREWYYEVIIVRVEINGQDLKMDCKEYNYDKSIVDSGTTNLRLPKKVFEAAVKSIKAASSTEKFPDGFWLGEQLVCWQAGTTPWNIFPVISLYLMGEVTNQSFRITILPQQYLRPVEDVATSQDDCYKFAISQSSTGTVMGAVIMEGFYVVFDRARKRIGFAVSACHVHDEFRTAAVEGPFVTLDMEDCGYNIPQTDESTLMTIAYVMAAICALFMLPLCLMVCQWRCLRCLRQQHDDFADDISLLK

`Cc1ccn2c(NC3CCCCC3)c(-c3ccc(OCCCN4C(=O)c5ccccc5C4=O)cc3)nc2c1`: the inhibition on Beta-secretase 1 [1] was determined as 100%; at Beta-secretase 1 [2] it was 61.3%. This molecule yielded an IC50 against Beta-secretase 1 [3] of 2.84 µM.
As for `COc1cc(-c2nc3ccc(Cl)cn3c2NC(C)(C)C)ccc1OCCCN1C(=O)c2ccccc2C1=O`, the inhibition came out at 37.9% at Beta-secretase 1 [1] and 19.4% on Beta-secretase 1 [2].
With `O=C1c2ccccc2C(=O)N1CCCOc1ccc(-c2nc3ccccn3c2NC2CCCCC2)cc1`, the inhibition at Beta-secretase 1 [1] and at Beta-secretase 1 [2] was below 10% throughout.
`Cc1cccn2c(NC3CCCCC3)c(-c3ccc(OCCCN4C(=O)c5ccccc5C4=O)cc3)nc12`: the inhibition against Beta-secretase 1 [1] turned out to be 69.4%; on Beta-secretase 1 [2], 44.4%.
With `COc1cc(-c2nc3ccc(Cl)cn3c2NC2CCCCC2)ccc1OCCCN1C(=O)c2ccccc2C1=O`, the inhibition stood at 88.1% against Beta-secretase 1 [1] and 26.9% at Beta-secretase 1 [2]. On Beta-secretase 1 [3], this molecule registered an IC50 of 14.9 µM.
Consider `CC(C)(C)Nc1c(-c2ccc(OCCCN3C(=O)c4ccccc4C3=O)cc2)nc2ccc(Br)cn12`, for which the inhibition on Beta-secretase 1 [1] turned out to be 34.3%; against Beta-secretase 1 [2], 7.87%.
The like results for `COc1cc(-c2nc3ccc(Br)cn3c2NC2CCCCC2)ccc1OCCCN1C(=O)c2ccccc2C1=O` were, in that order, 43.2% and 36.7%.
For `Cc1ccn2c(NC(C)(C)C)c(-c3ccc(OCCCN4C(=O)c5ccccc5C4=O)cc3)nc2c1`, in that order: 18.3% and 24.2%.
The like results for `CC(C)(C)Nc1c(-c2ccc(OCCCN3C(=O)c4ccccc4C3=O)cc2)nc2ccc(Cl)cn12` were, in that order, 33% and 17.7%.
In the case of `Cc1ccc2nc(-c3ccc(OCCCN4C(=O)c5ccccc5C4=O)cc3)c(NC3CCCCC3)n2c1`, the inhibition against Beta-secretase 1 [1] worked out at 63.7%; at Beta-secretase 1 [2], 37.6%. Moreover, half-maximal inhibition against Beta-secretase 1 [3] (IC50) required 29.4 µM.
The like results for `Cc1cccc2nc(-c3ccc(OCCCN4C(=O)c5ccccc5C4=O)cc3)c(NC3CCCCC3)n12` were, in that order, 87.9%, 61.5% and 5.93 µM.
As for `O=C1c2ccccc2C(=O)N1CCCOc1ccc(-c2nc3ccc(Br)cn3c2NC2CCCCC2)cc1`, the inhibition at Beta-secretase 1 [1] is 45.3%; against Beta-secretase 1 [2], 32.2%.
For `COc1cc(-c2nc3ccc(Br)cn3c2NC(C)(C)C)ccc1OCCCN1C(=O)c2ccccc2C1=O`, the inhibition was 48.7% against Beta-secretase 1 [1] and 33.2% on Beta-secretase 1 [2].
For the molecule `O=C1c2ccccc2C(=O)N1CCCOc1ccc(-c2nc3ccc(Cl)cn3c2NC2CCCCC2)cc1`, the inhibition was 19.6% against Beta-secretase 1 [1] and 11.5% against Beta-secretase 1 [2].
`COc1cc(-c2nc3ccccn3c2NC2CCCCC2)ccc1OCCCN1C(=O)c2ccccc2C1=O`: the inhibition on Beta-secretase 1 [1] was 69.5%; on Beta-secretase 1 [2], 29.3%.
